Source: PubChem
Sampled rows, rich in hits. Any-hit rate of the full collection: about 1.1%.
eIF2B yeast act: modulators of yeast eIF2B activity | S. cerevisiae eIF2B-epsilon R284H, GCN4-lacZ luminescence | inhibition, % at 25 µM (by protocol) | hit rate 0.91% among 27,000;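 active means mutant luminescence inhibited past about 50% while wild type luminescence and mutant growth stay under set limits, limit read from the data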
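Material – yeast eIF2B-epsilon R284H mutant carrying GCN4–beta-galactosidase fusion · Medium – YPD yeast growth medium · Compound – one concentration, 25 µM, 0.25% DMSO · Times – 16 h at 30 °C exposure · Signal – Beta-Glo luminescence plus absorbance at 595 nm · Read-out – % inhibition of reporter signal and growth versus controls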
Yeast growth tox: Compounds toxic to wild-type S. cerevisiae growth. A595 turbidity, 16 h. hit rate 0.3% among 30,000. AID 685. growth inhibition, % at 25 µM (by protocol);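 active means mutant and wild-type yeast strains alike exhibit over 30% growth inhibition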
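Incubation: 16 h growth with compound, 30 °C; Material: S. cerevisiae wild-type or eIF2Bepsilon-R284H mutant strain; Signal: turbidity measured as absorbance at 595 nm; Medium: YPD yeast growth medium; Measure: growth inhibition (%) versus cell controls and blanks; Doses: 25 µM single dose.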
Each line names hits and unclear results; the compound was inactive in the other large screens.

CN(C)Cc1ccccc1OC(=O)N(C)C	none
CC(C)c1cccc(C(C)C)c1OCCn1ccnc1	none
O=C(COc1ccc(Cl)cc1Cl)N1CCN(C/C=C/c2ccccc2)CC1	Yeast growth tox 44
O=C(CCC(=O)N1CCC2(CC1)OCCO2)Nc1nnc(C(F)(F)F)s1	none
CN(C)C(=O)Oc1ccc(OC(=O)c2ccccc2)cc1	eIF2B yeast act 51
CCOC(=O)N1CCN(C(C)C(=O)c2c[nH]c3ccccc23)CC1 (centres undefined)	none
CN1CCN(C(=O)COc2ccc(S(=O)(=O)NCc3ccccc3)cc2Cl)CC1	none (no result: eIF2B yeast act)
c1ccc2c(c1)CNc1ccccc1O2	eIF2B yeast act 57
Cc1ccc2c(c1)CNc1ccccc1O2	none
